System: not listed separately
Test: Selectivity ratio of IC50 for human purine nucleoside phosphorylase to IC50 for Schistosoma mansoni purine nucleoside phosphorylase

| SMILES | Ratio IC50 |
| --- | --- |
| CC(C)c1ccc(Cc2c[nH]c3c(=O)[nH]c(N)nc23)cc1 | 1.8 |
| Nc1nc2c(Cc3ccccn3)c[nH]c2c(=O)[nH]1 | 0.003 |
| Nc1nc2c(Cc3ccc(OCc4ccccc4)cc3)c[nH]c2c(=O)[nH]1 | 0.6 |
| Nc1ncnc2c1ccn2[C@H]1O[C@@H](CO)[C@H](O)[C@@H]1O | 1.5 |
| Nc1nc2c(Cc3cccc(Cl)c3)c[nH]c2c(=O)[nH]1 | 0.1 |

The remaining lines, values ahead:

| Ratio IC50 | SMILES |
| --- | --- |
| 6.4 | O=c1nc[nH]c2c([C@H]3O[C@@H](CO)[C@H](O)[C@@H]3O)[nH]nc12 |
| 0.25 | Nc1nc2c(Cc3cccnc3)c[nH]c2c(=O)[nH]1 [PELDESINE] |
| 3.3 | Nc1nc2c(ccn2[C@H]2O[C@@H](CO)[C@H](O)[C@@H]2O)c(=S)[nH]1 |
| 0.033 | Nc1nc2c(Cc3ccncc3)c[nH]c2c(=O)[nH]1 |

Target: not listed separately
Test: Inhibition of Schistosoma mansoni purine nucleoside phosphorylase
Outline: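 Coupled spectrophotometric assay with 5 nM SmPNP (as monomer) in 50 mM potassium phosphate, pH 7.4, with 10 uM inosine and xanthine oxidase 40 milliunits/mL. Uric acid formation read at 293 nm, 25°C, in triplicate. IC50 obtained from rates at six or more inhibitor concentrations. Values are means of at least three independent experiments.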

| SMILES | IC50 |
| --- | --- |
| CC(C)c1ccc(Cc2c[nH]c3c(=O)[nH]c(N)nc23)cc1 | 150 nM |
| Nc1nc2c(Cc3ccccn3)c[nH]c2c(=O)[nH]1 | 7000 nM |
| Nc1nc2c(Cc3ccc(OCc4ccccc4)cc3)c[nH]c2c(=O)[nH]1 | 500 nM |
| Nc1ncnc2c1ccn2[C@H]1O[C@@H](CO)[C@H](O)[C@@H]1O | 200000 nM |
| Nc1nc2c(Cc3cccc(Cl)c3)c[nH]c2c(=O)[nH]1 | 500 nM |

The next lines start with the values.

| IC50 | SMILES |
| --- | --- |
| 47000 nM | O=c1nc[nH]c2c([C@H]3O[C@@H](CO)[C@H](O)[C@@H]3O)[nH]nc12 |
| 800 nM | Nc1nc2c(Cc3cccnc3)c[nH]c2c(=O)[nH]1 [PELDESINE] |
| 1400 nM | Nc1nc2c(Cc3ccccc3)c[nH]c2c(=O)[nH]1 |
| 95000 nM | Nc1nc2c(ccn2[C@H]2O[C@@H](CO)[C@H](O)[C@@H]2O)c(=S)[nH]1 |
| 3000 nM | Nc1nc2c(Cc3ccncc3)c[nH]c2c(=O)[nH]1 |

Target: T1, Purine nucleoside phosphorylase (Homo sapiens, UniProt P00491)
T1 sequence (P00491 whole entry): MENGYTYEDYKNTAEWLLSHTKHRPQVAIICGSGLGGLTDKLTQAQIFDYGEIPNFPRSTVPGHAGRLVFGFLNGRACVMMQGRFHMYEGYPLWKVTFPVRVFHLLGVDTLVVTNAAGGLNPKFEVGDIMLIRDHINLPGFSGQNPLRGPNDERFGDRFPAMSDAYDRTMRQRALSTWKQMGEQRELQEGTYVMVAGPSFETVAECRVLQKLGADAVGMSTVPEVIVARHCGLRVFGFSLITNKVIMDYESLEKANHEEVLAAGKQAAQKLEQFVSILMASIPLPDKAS
Test: Inhibition of human purine nucleoside phosphorylase

| SMILES | IC50 |
| --- | --- |
| CC(C)c1ccc(Cc2c[nH]c3c(=O)[nH]c(N)nc23)cc1 | 270 nM |
| Nc1nc2c(Cc3ccccn3)c[nH]c2c(=O)[nH]1 | 23 nM |
| Nc1nc2c(Cc3ccc(OCc4ccccc4)cc3)c[nH]c2c(=O)[nH]1 | 300 nM |
| Nc1ncnc2c1ccn2[C@H]1O[C@@H](CO)[C@H](O)[C@@H]1O | 300000 nM |
| Nc1nc2c(Cc3cccc(Cl)c3)c[nH]c2c(=O)[nH]1 | 50 nM |

Second part, the molecule after the results:

| IC50 | SMILES |
| --- | --- |
| 300000 nM | O=c1nc[nH]c2c([C@H]3O[C@@H](CO)[C@H](O)[C@@H]3O)[nH]nc12 |
| 200 nM | Nc1nc2c(Cc3cccnc3)c[nH]c2c(=O)[nH]1 [PELDESINE] |
| 315000 nM | Nc1nc2c(ccn2[C@H]2O[C@@H](CO)[C@H](O)[C@@H]2O)c(=S)[nH]1 |
| 100 nM | Nc1nc2c(Cc3ccncc3)c[nH]c2c(=O)[nH]1 |

— ChEMBL document CHEMBL1157547, “Structural basis for selective inhibition of purine nucleoside phosphorylase from Schistosoma mansoni: kinetic and structural studies” (Bioorg Med Chem, 2010)
